STAT3 activator = increases IL-6 driven STAT3 reporter signal. U3A cells, IL-6 STAT3-luciferase reporter, luminescence; 100% = signal with IL-6 EC80 alone. activation (% of control), % at 5.6 µM. 190,000 compounds, 0.91% hits. AID 871;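 active = activation above the screen-wide mean of compound activation plus 3 SD, cut at about 130% in these data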;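 note: 0% = background luminescence of wells with medium and substrate only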
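Test system: STAT3-luciferase reporter U3A cells; Detection: reporter luminescence signal; Times: 1 h compound pre-exposure, 6 h IL-6 stimulation, 37 °C; Benchmarks: IL-6-only high control; Also added: IL-6 stimulus at 33 ng/mL final.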
NF-kB expr up = raises NF-kB expression in human neuronal cells; NF-kB reporter expression; hits give high values; fold change at 12.5 µM; 190,000 compounds, 1.6% hits; AID 1239; in the data active = fold change above about 3.3
APP 5'UTR act = APP 5'UTR luciferase reporter activation; SH-SY5Y APP 5'UTR luciferase reporter, luminescence; zero percent = DMSO vehicle wells; activation, % at 2 µM; 190,000 compounds, 1% hits;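 active = activation above a set limit, based on mean plus 3 SD of controls, cut at about 140% in these data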
STAT1 act = activators of IFN-gamma induced STAT1 signaling; activation (% of control), % at 5.5 µM; AID 932; 200,000 compounds, 2.6% hits; NIH 3T3 STAT1-luciferase reporter, luminescence; 100% = IFN-gamma alone, no compound;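 active = activation above the screen-wide mean activation plus 3 SD, cut at about 130% in these data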;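 note: raw ratio to IFN-gamma control signal so 100% means no change and 0% no light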
STAT1 inh-1 = inhibitors of IFN-gamma induced STAT1 signaling; NIH 3T3 STAT1-luciferase reporter, luminescence; inhibition, % at 5.5 µM; 200,000 compounds, 0.35% hits;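 active = inhibition above a set limit, the mean inhibition across all tested compounds plus 3 SD, cut at about 34% in these data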;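 note: 0% = IFN-gamma with DMSO and 100% = IFN-gamma with 300 µM nifuroxazide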
STAT3 inh = STAT3 signaling inhibition. U3A cells, IL-6 STAT3-luciferase reporter, luminescence; host cell line lacks STAT1. inhibition, % at 5.5 µM. 190,000 compounds, 0.89% hits. AID 862;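 active = inhibition above the mean inhibition across all screened compounds plus 3 SD, cut at about 44% in these data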;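 note: 0% = DMSO only wells and 100% = 100 µM nifuroxazide control wells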
STAT1 inh-2 = STAT1 inhibition, confirmation assay; inhibition, % at 5.5 µM; NIH 3T3 STAT1-luciferase reporter, IFN-gamma, luminescence; 200 compounds, 55% hits; shares compounds with STAT1 inh-1;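 active = triplicate mean inhibition exceeding the hit cutoff computed for the primary STAT1 screen, cut at about 35% in these data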;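 note: 0% = DMSO with IFN-gamma and 100% = 300 µM nifuroxazide with IFN-gamma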
NFkB inh STAT1ct = inhibits NF-kappaB, counter-screen to STAT1 inhibitors; inhibition, % at 5.7 µM; HEK293T NF-kB luciferase reporter, TNF-alpha induced, luminescence; 200 compounds, 30% hits; shares compounds with STAT1 inh-1; AID 1303;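 active = inhibition above the mean of solvent-only control wells plus 3 SD of those wells, cut at about 15% in these data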;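 note: 0% = DMSO with TNF-alpha and 100% = MG-132 control with TNF-alpha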
STAT3 inh STAT1c = counter-screen for STAT1 inhibitors: STAT3 inhibition | shares compounds with STAT1 inh-1 | U3A cells, IL-6 STAT3 luciferase reporter, luminescence; cells lacking STAT1 | inhibition, % at 5.7 µM | 200 compounds, 20% hits;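 active = inhibition above the mean of solvent-only control wells plus 3 SD, set per campaign, cut at about 25% in these data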;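 note: 0% = IL-6 plus DMSO and 100% = IL-6 plus nifuroxazide control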
STAT1 activ conf = confirmation of STAT1 signaling activators | shares compounds with STAT1 act | NIH 3T3 STAT1-luciferase reporter, IFN-gamma potentiation, luminescence; 100% = IFN-gamma EC80 alone, no compound | activation (% of control), % at 5.7 µM | 1,200 compounds, 97% hits;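 active = activation above a set limit carried over from the earlier primary STAT1 screen, cut at about 140% in these data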;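 note: simple ratio to median IFN-gamma plus DMSO wells so 0% means no light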
NFkB act STAT1ct = activates NF-kappaB, counter-screen to STAT1 activators; shares compounds with STAT1 act; HEK293T NF-kB luciferase reporter, TNF-alpha stimulated, luminescence; 100% = TNF-alpha with vehicle only; activation (% of control), % at 5.7 µM; 1,200 compounds, 43% hits;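 active = activation above the mean of solvent-only control wells plus 3 SD, set per campaign, cut at about 130% in these data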;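 note: TNF-alpha given at a submaximal dose yielding about 80% of full reporter signal; values are well signal over median control so 100% means no change and 0% no light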
STAT3 act STAT1c = counter-screen for STAT1 activators: human STAT3 activation; shares compounds with STAT1 act; U3A cells STAT3-luciferase reporter, IL-6, luminescence; cells lack STAT1; 100 = IL-6 alone, no compound effect; activation (% of control), % at 5.7 µM; 1,200 compounds, 46% hits; AID 1316;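 active = activation above the solvent-only control well mean plus 3 SD, set per plate batch, cut at about 110% in these data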;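 note: 0% = no luminescence and 100% = median IL-6 plus DMSO wells; higher means more STAT3 reporter activation so hits are non-selective activators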
The depositor's hits bear a star. In the library only some 5.1% were active in any assay of this set; here they are far more common.

Clc1ccc(OCc2nc(-c3ccncc3)no2)c(Cl)c1 was read as STAT3 activator 101, NF-kB expr up 5.8*, APP 5'UTR act 144*, STAT1 act 174*, STAT1 inh-1 -81, STAT3 inh 3, STAT1 activ conf 230*, NFkB act STAT1ct 142* and STAT3 act STAT1c 116*.
COc1cccc(N2CCN(c3ncnc4c3[nH]c3ccccc34)CC2C)c1 (configuration not stated) was read as STAT3 activator 84, NF-kB expr up 0.3, APP 5'UTR act 0, STAT1 act 69, STAT1 inh-1 35*, STAT3 inh 23, STAT1 inh-2 46*, NFkB inh STAT1ct 25* and STAT3 inh STAT1c 37*.
For Cc1cccc(/C(N)=N/OC(=O)c2ccc(Cl)cc2Cl)c1 the results were STAT3 activator 100, NF-kB expr up 2.2, APP 5'UTR act 139*, STAT1 act 161*, STAT1 inh-1 -69, STAT3 inh -3, STAT1 activ conf 222*, NFkB act STAT1ct 126 and STAT3 act STAT1c 114*.
CCCCOC(=O)Nc1ccc2c(C)cc(=O)oc2c1 was read as STAT3 activator 90, NF-kB expr up 5.8*, APP 5'UTR act 138*, STAT1 act 166*, STAT1 inh-1 -72, STAT3 inh 15, STAT1 activ conf 197*, NFkB act STAT1ct 144* and STAT3 act STAT1c 104.
For Cc1cc(C)nc(SCc2csc(-c3ccccc3)n2)n1 the results were STAT3 activator 83, NF-kB expr up 4.5*, APP 5'UTR act 146*, STAT1 act 169*, STAT1 inh-1 -76, STAT3 inh 22, STAT1 activ conf 187*, NFkB act STAT1ct 125 and STAT3 act STAT1c 99.
`O=C(N/N=C/C(Cl)=C/c1ccccc1)c1ccco1` gave STAT3 activator 94, NF-kB expr up 4.3*, APP 5'UTR act 89, STAT1 act 156*, STAT1 inh-1 -61, STAT3 inh 9, STAT1 activ conf 186*, NFkB act STAT1ct 134* and STAT3 act STAT1c 109.
C=CCOC(=O)C1=C[C@@H](c2cn(C(C)=O)c3ccccc23)C[C@@H](OCCCCO)O1 was read as NF-kB expr up 0.92, APP 5'UTR act -7, STAT1 act 70, STAT1 inh-1 34, STAT1 inh-2 11, NFkB inh STAT1ct -5 and STAT3 inh STAT1c -68.
Screening N#CCc1ccc(NC(=O)/C=C/c2ccc([N+](=O)[O-])o2)cc1 returned STAT3 activator 83, NF-kB expr up 1.2, APP 5'UTR act -56, STAT1 act 312*, STAT1 inh-1 -231, STAT3 inh 23, STAT1 activ conf 130*, NFkB act STAT1ct 155* and STAT3 act STAT1c 102.
Screening COC(=O)c1ccccc1NC(=O)C1CC(c2ccccc2O)=NO1 (configuration not stated) returned STAT3 activator 99, NF-kB expr up 1.2, APP 5'UTR act 2, STAT1 act 99, STAT1 inh-1 1 and STAT3 inh 4.
`CCc1cccc(N(C(=O)c2csnn2)C(C(=O)NC(C)(C)CC)c2ccccn2)c1` (configuration not stated) gave STAT3 activator 98, NF-kB expr up 1.3, APP 5'UTR act 25, STAT1 act 96, STAT1 inh-1 4 and STAT3 inh 10.
